Measurements taken from ChEMBL document CHEMBL4130466, “Angeloylated Germacranolides from Daucus virgatus and Their Plasmodium Transmission Blocking Activity” (J Nat Prod, 2017).

Experiments:
[1] = tested on: Plasmodium berghei; test: Antiplasmodial activity against Plasmodium berghei CTRPp expressing GFP assessed as inhibition of early sporogonic stages development at 50 ug/ml after 24 hrs by fluorescence microscopy
[2] = tested on: Plasmodium berghei; test: Antiplasmodial activity against Plasmodium berghei CTRPp expressing GFP assessed as decrease in capacity of zygote to undergo ookinete maturation after 24 hrs by Zeiss fluorescence microscopy; assay type: functional, organism-based
Summary of the method: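 Mice were primed with phenylhydrazine 120 mg/kg ip and infected ip with 10^7 P. berghei CTRPp.GFP RBCs. Day-4 blood with >3 exflagellation centres/1000 RBCs went into pH 7.4 RPMI 1640 (100 μM xanthurenic acid, 20% FBS) with compound over a dose range. Incubation was 19 °C, 24 h. GFP zygotes and ookinetes were counted by fluorescence microscopy, with inhibition calculated against 0.1% DMSO. Wells were in triplicate, and experiments were run at least twice.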

[3] = tested on: HaCaT; test: Cytotoxicity against human HaCaT cells; assay type: cell-based
[4] = tested on: A-375; test: Cytotoxicity against human A375 cells; assay type: cell-based
[5] = tested on: Plasmodium berghei; test: Antiplasmodial activity against Plasmodium berghei CTRPp expressing GFP assessed as inhibition of early sporogonic stages development after 24 hrs by fluorescence microscopy

| SMILES | inhibition at 50 µg/mL [1] [%] | also measured |
| --- | --- | --- |
| C/C=C(/C)C(=O)O[C@]1(C)C(=O)O[C@H]2C[C@]3(C)O[C@H]3CC/C(C)=C/[C@H](OC(=O)[C@@]3(C)O[C@H]3C)[C@@H]21 | 22 to 35 | – |
| C/C=C(/C)C(=O)O[C@@H]1[C@H]2[C@H](C/C(C)=C/CC[C@]3(C)O[C@@H]13)OC(=O)[C@@]2(C)O | 22 to 35 | – |
| C=C1C[C@H](OC(=O)/C(C)=C\C)[C@H]2[C@H](/C=C(\C)CC[C@@H]1O)OC(=O)[C@@]2(C)O | 22 to 35 | – |
| C/C=C(/C)C(=O)O[C@]1(C)C(=O)O[C@H]2C/C(C)=C/CC/C(C)=C/[C@H](OC(=O)[C@@]3(C)O[C@H]3C)[C@@H]21 | 92 | IC50 [2]: 48.4 µM; IC50 [3]: > 100 µM; IC50 [4]: > 100 µM; IC50 [5]: 82.3 µM |
| C/C=C(/C)C(=O)O[C@]1(C)C(=O)O[C@H]2C/C(C)=C/CC[C@]3(C)O[C@H]3[C@H](OC(=O)[C@@]3(C)O[C@H]3C)[C@@H]21 | 22 to 35 | – |
| C/C=C(/C)C(=O)O[C@H]1/C=C(\C)CC[C@@H]2O[C@@]2(C)C[C@@H]2OC(=O)[C@@](C)(O)[C@@H]12 | 22 to 35 | – |
| C=C1C[C@@H]2OC(=O)[C@@](C)(O)[C@H]2[C@@H](OC(=O)/C(C)=C\C)[C@@H]2O[C@@]2(C)CC[C@H]1OO | 22 to 35 | – |
| C=C[C@@]12COC(=O)C(=C)[C@@H]1[C@@H](O)[C@H](C(=C)C(=O)OC)[C@@H](OC(=O)C(=C)CO)C2 [VERNODALOL] | – | IC50 [5]: 19 µM |
